Measured values as given in PubChem BioAssay.
Inconclusive results are not listed.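 Rule for the calls, unless noted: active = viability at or below 27.92% in each of two runs, the all-compound median minus 4 SD; inconclusive = no clear call, values can overlap the other calls; inactive = the rest.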

Assays:
[1] = S. cerevisiae growth inhibition in permissive medium (OD615), pilot counter-assay for S. cerevisiae lifespan shortening project, permissive growth control (AID 705;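 active = growth inhibition above 25% in both replicates, a cutoff set 3 SD above the mean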); settings: OD615, 24 h, at 10 µM, active compounds read high
In short: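 Material: engineered DeaD yeast; Compound: one dose 10 µM, DMSO 0.25% final; Detection: absorbance (optical density) at 615 nm; Buffer or medium: permissive raffinose/galactose medium; Timing: 24 h exposure, 30 °C.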

[2] = S. cerevisiae growth inhibition in restrictive medium, OD615, pilot screen, restrictive growth control, yeast lifespan reduction project (AID 706;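 active = growth inhibition above a set limit, 3 SD over mean compound inhibition, in both replicates, cut at about 43% in these data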;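 note: modified DeaD lifespan yeast strain shifted to restrictive glucose medium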); settings: OD615, 48 h, at 10 µM, active compounds read high
In short: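 Buffer or medium: restrictive glucose medium (CSMM-D); test system: modified S. cerevisiae; doses: single dose of 10 µM compound final, 0.25% DMSO; schedule: 48 h compound exposure at 30 °C; detection: absorbance (optical density) measured at 615 nm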

[3] = doxorubicin toxicity protection in MRP-1 cells – H69AR cells, CellTiter-Glo, duplicate, MRP-1 activator project, pilot screen (AID 807;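 active = viability increase at or above a cutoff of the median across tested compounds plus 3 SD, cut at about 8.5% in these data, passing the limit was not always enough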;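 note: compound pretreatment 18-22 h then 72 h combined with doxorubicin; 0% = doxorubicin alone and 100% = vehicle without doxorubicin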); settings: H69AR viability with doxorubicin, CellTiter-Glo luminescence; at 10 µM; active compounds read high
[4] = viability of HCT116 without oncogenic beta-catenin – human colon tumor cells, pilot screen (AID 823;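 active = cell viability at or below a set limit in both duplicate runs, the limit being the all-compound median minus 4 SD, cut at about 23% in these data, passing the limit was not always enough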;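 note: 0% = wells killed by 20 µM Hyamine and 100% = untreated DMSO cell wells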); settings: HCT116 beta-catenin knockout viability, CellTiter-Glo, 60 h; at 10 µM; active compounds read low
[5] = viability of PTEN-null HCT116 cells – cell-based, HCT116 clonal line, CellTiter-Glo, pilot screen (AID 824); settings: HCT116 PTEN-deleted viability, 60 h, at 10 µM, active compounds read low;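 note: 0% = 20 µM Hyamine control and 100% = vehicle cell control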
[6] = RAM pathway blockade in budding yeast – dse1pr::URA3 reporter, 5-FOA selection, pilot screen (AID 869;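 active = inhibition over a set limit, the all-compound mean plus 3 SD, in both replicate runs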;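 note: 0% = DMSO wells with no growth and 100% = 10 µM 1-NA-PP1 with full growth; RAM network block rescues cells from 5-FOA so hits raise OD615 growth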); settings: S. cerevisiae dse1pr::URA3 5-FOA growth, OD615, 2 d; at 10 µM; active compounds read high; strain carries analog-sensitive mutant Cbk1 kinase
[7] = RAM signaling pathway blockade in yeast – S. cerevisiae, Pdr1DBD-CYC8 efflux-inhibited sensitized strain, primary screen (AID 1298;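 active = RAM network inhibition above 8.4% in each of two replicates, 3 SD over the compound average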;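 note: 0% = DMSO untreated cells without growth and 100% = 10 µM 1-NA-PP1 full growth; higher means more yeast growth rescued from 5-FOA killing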); settings: S. cerevisiae cbk1-as DSE1-URA3 strain, 5-FOA growth OD615, 2 d; at 50 µM; active compounds read high

COc1ccc(N(CC(=O)Nc2cccc(SC)c2)S(C)(=O)=O)cc1Cl
inactive: growth inhibition [1] -4.88% | growth inhibition [2] -9.05% | viability increase [3] -6.18% | viability [4] 77.7% | viability [5] 80.6% | inhibition [6] 0.975% | RAM network inhibition [7] 3.03%

CC(=O)c1ccc(NC(=O)CSc2nnc(Cc3cccn3C)n2-c2ccc(F)cc2)cc1
inactive: growth inhibition [1] 0.105% | growth inhibition [2] 12.5% | viability increase [3] -2.21% | viability [4] 98% | viability [5] 94.3% | inhibition [6] 0.005% | RAM network inhibition [7] 5.1%

CCN(CC)CCCNC(=O)c1cc2c(=O)n(C)c3ccccc3c2n1C
inactive: growth inhibition [1] -6.05% | growth inhibition [2] -3.57% | viability increase [3] -6.34% | viability [4] 55.8% | viability [5] 58.4% | inhibition [6] -0.125% | RAM network inhibition [7] 2.21%

Nc1cccc(-n2nncc2-c2ccc(Cl)cc2)c1
inactive: growth inhibition [1] -6.67% | growth inhibition [2] -5.47% | viability increase [3] -1.43% | viability [4] 99.3% | viability [5] 91.8% | inhibition [6] 1.98% | RAM network inhibition [7] 3.64%

CCOC(=O)N1CCN(C(=O)CN(c2cc(Cl)ccc2OC)S(=O)(=O)c2ccccc2)CC1
inactive: growth inhibition [1] 6.4% | growth inhibition [2] -12% | viability increase [3] -2.13% | viability [4] 97.1% | viability [5] 84.1% | inhibition [6] 1.68% | RAM network inhibition [7] 2.07%

O=C1CCC/C1=c1\s/c(=C\c2cccnc2)c(=O)n1-c1ccccc1
inactive: growth inhibition [1] -9.13% | growth inhibition [2] -8.32% | viability increase [3] -5.83% | viability [4] 103% | viability [5] 89.6% | inhibition [6] 0.465% | RAM network inhibition [7] 7.11%

O=C(O)c1cccnc1SC1CC(=O)N(c2cccc(C(F)(F)F)c2)C1=O (stereo not drawn)
inactive: growth inhibition [1] -15.3% | growth inhibition [2] -3.59% | viability increase [3] 0.62% | viability [4] 103% | viability [5] 101% | inhibition [6] 1.56% | RAM network inhibition [7] 3.58%

CC1(C)Cc2c(sc3c2c(=N)n(Cc2ccco2)c(=O)n3Cc2ccc(Cl)cc2)CO1
inactive: growth inhibition [1] -1.16% | growth inhibition [2] 6.14% | viability increase [3] -4.55% | viability [4] 79.9% | viability [5] 70.6% | inhibition [6] 1.69% | RAM network inhibition [7] 4.49%

CC(C)OCCCNC(=O)c1ccc2c(c1)ncn2C1CCCC1
inactive: growth inhibition [1] -12.5% | growth inhibition [2] -6.74% | viability increase [3] -2.69% | viability [4] 102% | viability [5] 97.5% | inhibition [6] 1.38% | RAM network inhibition [7] 1.62%

CCCC(=O)N=c1sc2cccc(F)c2n1C
inactive: growth inhibition [1] -9.43% | growth inhibition [2] -11.1% | viability increase [3] -2.75% | viability [4] 99% | viability [5] 93.2% | inhibition [6] 0.795% | RAM network inhibition [7] 5.05%

CCC(=O)Nc1sc2c(c1C(N)=O)CCN(C(C)=O)C2
inactive: growth inhibition [1] -12.9% | growth inhibition [2] -19.6% | viability increase [3] -0.72% | viability [4] 103% | viability [5] 105% | inhibition [6] 1.94% | RAM network inhibition [7] 3.29%

COc1cccc(C2CC(c3cccc(Br)c3)n3nc(N)nc3N2)c1 (stereo not drawn)
inactive: growth inhibition [1] 2.54% | growth inhibition [2] 4.69% | viability increase [3] -0.49% | viability [4] 96.7% | viability [5] 90.3% | inhibition [6] 0.475% | RAM network inhibition [7] 5.95%

COc1cccc(-c2nc3cc(C)ccc3o2)c1
inactive: growth inhibition [1] -5.93% | growth inhibition [2] 0.415% | viability increase [3] -4.74% | viability [4] 87.2% | viability [5] 75.4% | inhibition [6] 1.08% | RAM network inhibition [7] 4.09%

CN(C)c1ccc(CN2CCCCCC2)cc1
inactive: growth inhibition [1] -3.95% | growth inhibition [2] -24.5% | viability increase [3] -2% | viability [4] 87% | viability [5] 88.1% | inhibition [6] 0.44% | RAM network inhibition [7] 0.1%

O=P(O)(CN1CCCCC1)C1CCCCC1O (stereo not drawn)
inactive: growth inhibition [1] -11.2% | growth inhibition [2] -3.29% | viability increase [3] -1.71% | viability [4] 105% | viability [5] 104% | inhibition [6] 0.06% | RAM network inhibition [7] 1.57%

COc1ccc(-n2c(C)nc3c(cnn3-c3ccc(C)c(C)c3)c2=O)cc1
inactive: growth inhibition [1] -13.7% | growth inhibition [2] 8.51% | viability increase [3] 2.3% | viability [4] 86% | viability [5] 79% | inhibition [6] 2.09% | RAM network inhibition [7] 5.89%

COc1cc(NC(=O)C2CCCN2S(=O)(=O)c2ccc3c(c2)CCC(=O)N3)cc(OC)c1 (stereo not drawn)
inactive: growth inhibition [1] -15.3% | growth inhibition [2] -5.1% | viability increase [3] -1.09% | viability [4] 97.7% | viability [5] 105% | inhibition [6] 1.09% | RAM network inhibition [7] 1.33%

Cc1nnc(Sc2nc3c(c(=O)[nH]c(=O)n3C)n2Cc2ccccc2Cl)s1
inactive: growth inhibition [1] -9.12% | growth inhibition [2] -9.02% | viability increase [3] -2.89% | viability [4] 96.8% | viability [5] 90.5% | inhibition [6] 1.07% | RAM network inhibition [7] 2.84%

O=C(CSc1nc2c(cnn2-c2ccc(F)cc2)c(=O)[nH]1)N1CCCCCC1
inactive: growth inhibition [1] -3.72% | growth inhibition [2] -9.65% | viability increase [3] -3.34% | viability [4] 94.2% | viability [5] 93% | inhibition [6] 1.53% | RAM network inhibition [7] -0.11%

Nc1cc(N)nc(SCCOc2ccccc2)n1
inactive: growth inhibition [1] -4.79% | growth inhibition [2] -0.825% | viability increase [3] 0.93% | viability [4] 106% | viability [5] 106% | inhibition [6] 2.26% | RAM network inhibition [7] 2.17%

CCOC(=O)c1[nH]c(C)c(C(=O)OCC)c1C
inactive: growth inhibition [1] -9.48% | growth inhibition [2] 1.48% | viability increase [3] 2.18% | viability [4] 105% | viability [5] 97.5% | inhibition [6] 3.55% | RAM network inhibition [7] 4.06%

COc1ccc(N(CC(=O)Nc2ccc3c(c2)OCO3)S(=O)(=O)c2ccccc2)c(OC)c1
inactive: growth inhibition [1] -7.79% | growth inhibition [2] -13.1% | viability increase [3] -2.07% | viability [4] 71.8% | viability [5] 75.6% | inhibition [6] 2.93% | RAM network inhibition [7] 9.79%

CCN1CCCC1CNC(=O)Cn1cc2c(n1)CCC(C)C2 (stereo not drawn)
inactive: growth inhibition [1] -3.58% | growth inhibition [2] 0.66% | viability increase [3] -1.37% | viability [4] 91.7% | viability [5] 100% | inhibition [6] 0.72% | RAM network inhibition [7] 1.7%

Cc1cc(C(=O)Nc2cccnc2)on1
inactive: growth inhibition [1] -5.72% | growth inhibition [2] -5.71% | viability increase [3] -1.86% | viability [4] 103% | viability [5] 93.4% | inhibition [6] 0.355% | RAM network inhibition [7] 2.08%
